Experimental data from ChEMBL document CHEMBL1125736, “N-[(omega-amino-1-hydroxyalkyl)phenyl]methanesulfonamide derivatives with class III antiarrhythmic activity” (1991).

Legend:
Format in all cases: functional
Oryctolagus cuniculus [1] = species: Oryctolagus cuniculus; assay: Tested for conduction time measured at a pacing rate of 3 Hz in vitro with rabbit heart tissue preparations.
How it was run: (§1)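 Isolated rabbit heart tissues, all from one heart, each its own baseline; 2 h equilibration, perfusate changed every 15 min, basal stimulation 2 Hz between measurements. Exposed to 10^-7, 10^-6 and 10^-5 M drug, 15 min each; values reported at 10^-5 M as percent change from baseline. Drug solutions prepared daily in glass-distilled water. Force and rate recorded on polygraph.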

Oryctolagus cuniculus [2] = species: Oryctolagus cuniculus; assay: Tested for rate automaticity measured in beats per minute from unpaced right atria of rabbit heart.; how it was run: as §1
Oryctolagus cuniculus [3] = species: Oryctolagus cuniculus; assay: Tested for force of contraction measured in mg at a pacing rate of 2 Hz in vitro with rabbit heart tissue preparations.; how it was run: as §1
Oryctolagus cuniculus [4] = species: Oryctolagus cuniculus; assay: Tested for conduction time measured at a pacing rate of 1 Hz in vitro with rabbit heart tissue preparations.; how it was run: as §1
Oryctolagus cuniculus [5] = species: Oryctolagus cuniculus; assay: Tested for effective refractory period measured at a pacing rate of 1 Hz in vitro with rabbit heart tissue preparations.; how it was run: as §1
Oryctolagus cuniculus [6] = species: Oryctolagus cuniculus; assay: Tested for effective refractory period measured at a pacing rate of 3 Hz in vitro with rabbit heart tissue preparations.; parameters: unit: %; how it was run: as §1

Row | Compound | CT3 (Oryctolagus cuniculus [1]) | Rate (Oryctolagus cuniculus [2]) | FOC (Oryctolagus cuniculus [3]) | CT1 (Oryctolagus cuniculus [4]) | ERP1 (Oryctolagus cuniculus [5]) | ERP3 (Oryctolagus cuniculus [6])
1 | CCCCCCCCCCN(CC)CCCC(O)c1ccc(NS(C)(=O)=O)cc1 (configuration not stated) | 74.3 | -11 | -23.1 | 63.2 | 11.8 | 16.1
2 | CCCCCCCN(CC)CC(O)c1ccc(NS(C)(=O)=O)cc1 (configuration not stated) | – | -38 | -7 | 10.2 | 22.9 | 26.2
3 | CCCCCCCN(CC)CCCC(O)c1cccc(NS(C)(=O)=O)c1 (configuration not stated) | 54 | -16 | -15 | 21.3 | 25.2 | 19
4 | CCCCCCN(CC)CCCC(O)c1ccc(NS(C)(=O)=O)cc1 (configuration not stated) | 0 | -16 | -10.9 | -6.5 | 12.1 | 7.8
5 | CS(=O)(=O)Nc1ccc(C(O)CCCN2CCCCCCC2)cc1 (configuration not stated) | -4.7 | -10 | -5.6 | -4.5 | 21.4 | 23.5
6 | CCCCCCCN(CC)CCCC(=O)c1ccc(NS(C)(=O)=O)cc1 | 0.6 | -21 | -6.7 | -2.7 | 6.6 | 9.4
7 | CCCCCCCCN(CC)CCCC(O)c1ccc(NS(C)(=O)=O)cc1 (configuration not stated) | 29.8 | -28 | 0.7 | 17.3 | 5.3 | 4.3
8 | CCCCCCCN(C)CCCC(O)c1ccc(NS(C)(=O)=O)cc1 (configuration not stated) | 70 | -34 | 8.5 | 13 | 16.5 | 17.2
